In ChEMBL document CHEMBL4725371, “A Novel Redox Modulator Induces a GPX4-Mediated Cell Death That Is Dependent on Iron and Reactive Oxygen Species” (J Med Chem, 2020):
The source made the active and inactive calls. The calls are words filed in the database; no cut-off is given here.

Columns and labels:
[1] = Plasma concentration in CD-1 mouse at 20 mg/kg, po measured after 7 hrs by LC-MS/MS analysis; assay type: ADME, organism-based
Summary of the method: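 CD-1 mice dosed IP at 10 mg/kg or PO at 20 mg/kg, n=2 per route. Blood taken with heparinized pipettes at 0.5, 2, 4 and 7 h and spun at 15,000 rpm for 10 min. Plasma stored at −80 °C, then measured by LC-MS/MS.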

[2] = system: MIA PaCa-2; experiment: Induction of DNA damage in human MIA PaCa-2 cells assessed as increase in H2AX phosphorylation at 1 to 1.5 uM measured after 4 hrs by Western blot analysis; assay type: functional, cell-based; conditions: dose microM 1-1.5, time 4.0 hrs
Summary of the method: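 Cells were treated 4 h at the stated concentrations and lysed in RIPA with protease and phosphatase inhibitors. 25 μg protein was resolved on 10% SDS gels, transferred to PVDF and probed for STAT3, pSTAT3, pH2AX and GAPDH. Detection used fluorescent secondary antibodies, with normalisation to loading control.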

[3] = Half life in mouse liver microsomes at 10 uM in presence of NADPH by LC-MS/MS analysis; assay type: ADME, Microsome; conditions: liver microsomes
Summary of the method: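 Compound (10 μM working solution in 0.1 M phosphate buffer with 3.3 mM MgCl₂) was incubated with mouse liver microsomes and NADPH. Verapamil served as reference. Samples were taken at 0, 5, 10, 15, 30, 45 and 60 min and centrifuged at 3500 g. Supernatant was run by LC-MS/MS. t1/2 came from the slope of ln(peak area ratio) against time.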

[4] = system: MIA PaCa-2; experiment: Inhibition of colony formation in human MIA PaCa-2 cells at 0.4 to 0.8 uM measured after 7 to 9 days in presence of necroptosis inhibitor necrostatin-1 by crystal violet staining based assay; assay type: functional, cell-based; conditions: dose microM 0.4-0.8, time day 7-9
Summary of the method: (§1)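 Cells seeded overnight in 96-well plates at 300 cells/well (MIA PaCa-2) or 600 cells/well (BxPC-3), in RPMI 1640 with 10% FBS. Inhibitor added 1 h before compound, then continuous exposure for 7–9 days until control wells were 80–90% confluent. Stained with 0.05% crystal violet for 30 min, imaged after overnight drying and quantified.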

[5] = Half life in mouse plasma at 500 uM by LC-MS/MS analysis; assay type: ADME, cell-free; conditions: 500 µM
Summary of the method: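 Compound (500 μM DMSO stock) was added at 1 μL per 500 μL pooled plasma. Samples were taken at 0, 0.17, 0.5, 1, 2 and 4 h and centrifuged at 3500 g for 10 min. Supernatant was run by LC-MS/MS. t1/2 came from the slope of ln(compound/internal standard peak area) against time.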

[6] = system: MIA PaCa-2; experiment: Down regulation of PNPT1 expression in human MIA PaCa-2 cells at 3 times IC50 measured after 4 hrs in presence of NAC by proteomics analysis; assay type: functional, cell-based
[7] = system: PANC-1; experiment: Induction of reactive oxygen species in human PANC-1 cells at 10 uM measured after 1 hr by CM-H2DCFDA dye based fluorescence assay; assay type: functional, cell-based
Summary of the method: (§2)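 1.8 × 10⁴ cells per well were attached overnight, then loaded with 10 μM CM-H2DCFDA in HBSS for 40 min at 37 °C and washed. Compounds were added in HBSS. Fluorescence was read at Ex 483 / Em 530 nm. TBHP was the positive control. NAC at 3 mM was used where stated.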

[8] = system: MIA PaCa-2; experiment: Down regulation of PNPT1 expression in human MIA PaCa-2 cells at 3 times IC50 measured after 4 hrs by proteomics analysis; assay type: functional, cell-based
[9] = system: MIA PaCa-2; experiment: Inhibition of colony formation in human MIA PaCa-2 cells at 0.5 to 2 uM measured after 7 to 9 days in presence of N-acetylcysteine by crystal violet staining based assay; assay type: functional, cell-based; conditions: dose microM 0.5-2, time day 7-9; summary of the method: as §1
[10] = system: MIA PaCa-2; experiment: Induction of reactive oxygen species in human MIA PaCa-2 cells at 5 to 10 uM measured up to 4 hrs by CM-H2DCFDA dye based fluorescence assay; assay type: functional, cell-based; conditions: dose microM 5-10, time hrs <=4, TDE = time-dependent effect; summary of the method: as §2
[11] = system: MIA PaCa-2; experiment: Induction of ferroptosis in human MIA PaCa-2 cells assessed as increase in lipid peroxidation measured after 24 hrs by C11-BODIPY dye based fluorescence assay; assay type: functional, cell-based
Summary of the method: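 MIA PaCa-2 cells were treated for the set time, then given 10 μM C11-BODIPY for 30 min at 37 °C and washed. Fluorescence was read at 581/591 nm (reduced dye) and 488/510 nm (oxidized dye). The intensity ratio was compared by unpaired t-test.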

[12] = system: MIA PaCa-2; experiment: Induction of reactive oxygen species in human MIA PaCa-2 cells at 10 uM measured after 1 hr by CM-H2DCFDA dye based fluorescence assay; assay type: functional, cell-based; summary of the method: as §2
[13] = system: MIA PaCa-2; experiment: Induction of reactive oxygen species in human MIA PaCa-2 cells assessed as reduction in GSH to GSSG ratio at 1.5 to 6 uM measured after 2 to 4 hrs by GSH/GSSG-glo assay; assay type: functional, cell-based; conditions: dose microM 1.5-6, time hrs 2-4
Summary of the method: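 GSH/GSSG-Glo luminescent assay: 15,000–20,000 MIA PaCa-2 cells per well, attached overnight, treated 2 h and 4 h. Cells were lysed with total or oxidized glutathione reagent, then luciferin generation (30 min, room temperature) and detection reagents added. Luminescence was read after 15 min. Ratio was computed from net RLU as (total − GSSG)/(GSSG/2).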

[14] = system: MIA PaCa-2; experiment: Synergistic inhibition of colony formation in human MIA PaCa-2 cells at 0.25 uM measured after 24 hrs in presence of As2O3 by crystal violet staining based assay; assay type: functional, cell-based
Summary of the method: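 Colony formation in 96-well plates seeded at 300 (MIA PaCa-2) or 600 (PANC-1) cells/well. Napabucasin, As2O3 or olaparib added 1 h before test compound; drugs on cells 24 h. Plates kept until controls were 80–90% confluent (7–9 days), then stained with 0.05% crystal violet and quantified. Synergy scored by HSA and Bliss models.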

What does the source list for `CN1CCN(c2ccc(NC3=CC(=O)c4ncncc4C3=O)cc2)CC1`?
concentration at 7 h [1]: 23.3 ng/mL; Activity [2]: Active; half-life at 10 µM [3]: > 60 min; inhibition [4]: Active; t1/2 [5]: 6 min; Activity [6]: Active; Activity [7]: Active; Activity [8]: Active; inhibition [9]: inactive; Activity [10]: Tde; Activity [11]: Dose-dependent effect; Activity [12]: Active; Activity [13]: Active; inhibition [14]: Active
